Results as given in ChEMBL document CHEMBL4334465, “SAR Studies on Aromatic Acylhydrazone-Based Inhibitors of Fungal Sphingolipid Synthesis as Next-Generation Antifungal Agents” (J Med Chem, 2019).
Values after ≈ are worked out from the molar mass of the structure shown. Active and inactive are the calls of the source. The rule behind the calls is not given here.

How the values were obtained:
[1] = test system: Cryptococcus neoformans; test: Antifungal activity against Cryptococcus neoformans H99 measured after 24 to 72 hrs; assay type: functional; conditions: var grubii H99
Outline: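 Modified CLSI broth microdilution with inoculum per M27A3. Compounds were serially diluted 32 to 0.03 μg/mL. Media: C. neoformans in HEPES-buffered YNB without amino acids (pH 7.0, 2% glucose); Candida strains in YNB without ammonium sulfate or amino acids plus 1% asparagine (pH 7.0, 2% glucose); A. fumigatus in RPMI (pH 7.0, 2% glucose).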

[2] = test system: Cryptococcus neoformans; test: Fungicidal activity against Cryptococcus neoformans H99 measured after 6 hrs by time-kill assay; assay type: functional, var grubii H99
Outline: (§1)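 Overnight C. neoformans washed in PBS and resuspended in HEPES-buffered YNB, pH 7.4. 2 × 10⁴ cells exposed to a range of drug concentrations in 10 mL with 0.5% DMSO final, at 37°C, 5% CO₂, shaking at 200 rpm. Aliquots sampled over 96 h, diluted and plated on YPD; CFU counted after 48 h at 30°C.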

[3] = test system: A549; test: Cytotoxicity against human A549 cells after 24 to 48 hrs by MTT assay; assay type: functional; conditions: read-out: LD50 (the source's name)
Outline: (§2)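 A549 and HepG2 kept in DMEM with 10% FBS and 1% pen-strep. At passage 7, seeded at 10⁵ cells/well and allowed to adhere 14 h. Compound added at 0.03–128 μg/mL, untreated wells as controls. Incubation 37°C, 5% CO₂ for 24 or 48 h. MTT (5 mg/mL in PBS) added for 4 h, formazan dissolved in DMSO, OD570.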

[4] = test system: HepG2; test: Cytotoxicity against human HepG2 cells after 24 to 48 hrs by MTT assay; assay type: functional; conditions: read-out: LD50 (the source's name); outline: as §2
[5] = Selectivity index, ratio of LD50 for human A549 cells to MIC80 for Cryptococcus neoformans H99; assay type: toxicity; conditions: read-out: Selectivity Index
Outline: (§3)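 SI = LD₅₀/MIC₈₀. Cytotoxicity: A549 or HepG2 cells (DMEM, 10% FBS, passage 7, 10⁵ cells/well) adhered 14 h, then exposed to 0.03–128 μg/mL for 24 or 48 h at 37°C, 5% CO₂; MTT 4 h, formazan dissolved in DMSO, read at 570 nm. MIC₈₀ against C. neoformans from broth microdilution in HEPES-buffered YNB, pH 7.0.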

[6] = Selectivity index, ratio of LD50 for human HepG2 cells to MIC80 for Cryptococcus neoformans H99; assay type: toxicity; conditions: read-out: Selectivity Index; outline: as §3
[7] = test system: Cryptococcus neoformans; test: Fungicidal activity against Cryptococcus neoformans H99 measured after 96 hrs by time-kill assay; assay type: functional, var grubii H99; outline: as §1
[8] = test system: Cryptococcus neoformans; test: Fungicidal activity against Cryptococcus neoformans H99 measured after 48 hrs by time-kill assay; assay type: functional, var grubii H99; outline: as §1
[9] = test system: Cryptococcus neoformans; test: Fungistatic activity against Cryptococcus neoformans H99 by time-kill assay; assay type: functional, organism-based; conditions: var grubii H99; outline: as §1
[10] = test system: Cryptococcus neoformans; test: Fungicidal activity against Cryptococcus neoformans H99 measured after 72 hrs by time-kill assay; assay type: functional, var grubii H99; outline: as §1
[11] = test system: Cryptococcus neoformans; test: Fungicidal activity against Cryptococcus neoformans H99 measured after 12 hrs by time-kill assay; assay type: functional, var grubii H99; outline: as §1

| Compound | MIC80 [1] [µg/mL] | MFC100 [2] [µg/mL] | CC50 [3] [µg/mL] | CC50 [4] [µg/mL] | selectivity ratio [5] | selectivity ratio [6] | MFC100 [7] [µg/mL] | MFC100 [8] [µg/mL] | Activity [9] | MFC100 [10] [µg/mL] | MFC100 [11] [µg/mL] |
| --- | --- | --- | --- | --- | --- | --- | --- | --- | --- | --- | --- |
| O=C(N/N=C/c1cc(Br)cc(Br)c1O)c1ccc(OC(F)F)cc1 | 0.12 (≈ 0.259 µM) | 1 (≈ 2.15 µM) | 16 (≈ 34.5 µM) | 16 (≈ 34.5 µM) | 133 | 133 | – | – | – | – | – |
| O=C(N/N=C/c1cc(Br)cc(Br)c1O)c1cccc(OC(F)F)c1 | 0.12 (≈ 0.259 µM) | – | 16 (≈ 34.5 µM) | 16 (≈ 34.5 µM) | 133 | 133 | 0.25 (≈ 0.539 µM) | – | – | – | – |
| O=C(N/N=C/c1ccc(Br)cc1O)c1cccc(Br)c1 | 0.5 (≈ 1.26 µM) | – | 64 (≈ 161 µM) | 8 (≈ 20.1 µM) | 128 | 16 | – | 0.25 (≈ 0.628 µM) | – | – | – |
| O=C(N/N=C/c1cc(C(F)(F)F)ccc1O)c1cccc(Br)c1 | 0.5 (≈ 1.29 µM) | – | 16 (≈ 41.3 µM) | 16 (≈ 41.3 µM) | 32 | 32 | – | – | Active | – | – |
| O=C(N/N=C/c1ccc(Br)cc1O)c1cccc(F)c1F | 0.5 (≈ 1.41 µM) | – | 16 (≈ 45.1 µM) | 16 (≈ 45.1 µM) | 32 | 32 | – | 0.25 (≈ 0.704 µM) | – | – | – |
| O=C(N/N=C/c1ccc(Br)cc1O)c1ccc(Br)c(Br)c1 | 0.12 (≈ 0.252 µM) | – | 4 (≈ 8.39 µM) | 8 (≈ 16.8 µM) | 33.3 | 66.6 | – | – | – | 0.5 (≈ 1.05 µM) | – |
| O=C(N/N=C/c1ccc(Br)cc1O)c1cc(Br)ccc1Br | 0.12 (≈ 0.252 µM) | 0.25 (≈ 0.524 µM) | 32 (≈ 67.1 µM) | 16 (≈ 33.5 µM) | 267 | 133 | – | – | – | – | – |
| O=C(N/N=C/c1cc(Cl)ccc1O)c1cc(Br)cc(Br)c1 | 0.12 (≈ 0.277 µM) | – | 16 (≈ 37 µM) | 16 (≈ 37 µM) | 133 | 133 | – | – | – | – | 1 (≈ 2.31 µM) |
| O=C(N/N=C/c1cc(Cl)ccc1O)c1ccc(Br)cc1Br | 0.25 (≈ 0.578 µM) | – | 64 (≈ 148 µM) | 64 (≈ 148 µM) | 256 | 256 | – | – | – | – | 1 (≈ 2.31 µM) |
| O=C(N/N=C/c1cc(F)ccc1O)c1ccc(Br)cc1 | 1 (≈ 2.97 µM) | – | 8 (≈ 23.7 µM) | 16 (≈ 47.5 µM) | 8 | 16 | 4 (≈ 11.9 µM) | – | – | – | – |
| O=C(N/N=C/c1ccc(Br)cc1O)c1ccc(Br)cc1 | 0.06 (≈ 0.151 µM) | – | 16 (≈ 40.2 µM) | 32 (≈ 80.4 µM) | 267 | 533 | 0.25 (≈ 0.628 µM) | – | – | – | – |
| O=C(N/N=C/c1cc(Br)ccc1O)c1ccc(OC(F)(F)F)cc1 | 0.06 (≈ 0.149 µM) | – | 4 (≈ 9.92 µM) | 16 (≈ 39.7 µM) | 66.6 | 267 | – | – | – | – | 1 (≈ 2.48 µM) |
| O=C(N/N=C/c1cc(Br)cc(Br)c1O)c1ccc(OC(F)(F)F)cc1F | 0.06 (≈ 0.12 µM) | – | 16 (≈ 32 µM) | 16 (≈ 32 µM) | 267 | 267 | – | 0.5 (≈ 1 µM) | – | – | – |
| O=C(N/N=C/c1cccc(Br)c1O)c1cccc(C(F)(F)F)c1 | 1 (≈ 2.58 µM) | – | 16 (≈ 41.3 µM) | 16 (≈ 41.3 µM) | 16 | 16 | – | 2 (≈ 5.17 µM) | – | – | – |
| O=C(N/N=C/c1cc(Br)cc(Br)c1O)c1ccc(C(F)(F)F)cc1F | 0.12 (≈ 0.248 µM) | – | 64 (≈ 132 µM) | 16 (≈ 33.1 µM) | 533 | 133 | – | 0.5 (≈ 1.03 µM) | – | – | – |
| N#Cc1ccc(C(=O)N/N=C/c2cc(Br)cc(Br)c2O)cc1 | 0.06 (≈ 0.142 µM) | – | 64 (≈ 151 µM) | 16 (≈ 37.8 µM) | 1070 | 267 | – | – | – | 1 (≈ 2.36 µM) | – |
| O=C(N/N=C/c1ccc(Br)cc1O)c1cc(Br)cc(Br)c1 | 1 (≈ 2.1 µM) | – | 4 (≈ 8.39 µM) | 16 (≈ 33.5 µM) | 4 | 16 | – | 1 (≈ 2.1 µM) | – | – | – |
| O=C(N/N=C/c1cc(Br)ccc1O)c1ccc(C(F)(F)F)cc1F | 0.5 (≈ 1.23 µM) | – | 16 (≈ 39.5 µM) | 16 (≈ 39.5 µM) | 32 | 32 | – | 1 (≈ 2.47 µM) | – | – | – |
